A short description of data set [1]: melting temperature; fluorescence melt of hairpins on a sequencing array, two-state fit, raised by 9.35 °C to match UV melts. Conditions: sodium 0.088 M. The gist of the method: (§1)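 Library hairpins on a sequenced MiSeq flow cell carried annealed Cy3 and quencher oligos, and their Cy3 fluorescence was imaged in 50 mM Na-HEPES pH 8.0 with 25 mM NaCl, in 2.5 °C steps up to 60 °C. Signals were normalised to Cy3 before quenching and to control constructs. Melting temperature and folding enthalpy were obtained from bootstrapped two-state fits, combined by inverse-variance weighting across four replicates, and the fitted temperatures were then raised by 9.35 °C to match UV melts.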

The nature of data set [2]: folding enthalpy; higher = less favourable; fluorescence melt of hairpins on a sequencing array, two-state fit. The following applies: sodium 0.088 M. In short, it runs like this: as §1

Take GACATACCGAAAGGTGTC (((..(((....)))))): the Tm in data set [1] turned out to be 41.3 °C. For the same sequence, the folding enthalpy in data set [2] was -76.3 kJ/mol.
Turning to GACATAGGAAACTACGTC (((.(((....))).))), in data set [1], the Tm was 30 °C. Further, the folding enthalpy in data set [2] is -63 kJ/mol.
In the same order, the values of GACATCACGAAAGTGGTC (((..(((....)))))) are 34.7 °C and -60.8 kJ/mol.
The like results for GACATCCGAAAGGAGTC (((.(((....)))))) were, in that order, 45.4 °C and -88.9 kJ/mol.
The like results for GACATCGGAAACAATGTC (((((.(....).))))) were, in that order, 34.1 °C and -138 kJ/mol.
Turning to GACATCGGAAACGATGCC (.(((((....))))).), in data set [1], the Tm turned out to be 44.9 °C. In data set [2], the folding enthalpy was -52.3 kJ/mol.
For GACATGCGAAAGCAGTC (((.(((....)))))), the Tm in data set [1] came to 51.9 °C. Further, the folding enthalpy in data set [2] is -70.8 kJ/mol.
In the same order, the values of GACATGGGAAACCATATC ((.((((....)))).)) are 28 °C and -58.6 kJ/mol.
For GACATTGAAAAATGTC ((((((....)))))), the Tm in data set [1] was 50.3 °C. Besides, the folding enthalpy in data set [2] was -130 kJ/mol.
In the same order, the values of GACATTGGAAACAATGCC (.(((((....))))).) are 38.1 °C and -90 kJ/mol.
GACCAACGAAAGTTCGTC (((.(((....))).))): the Tm in data set [1] turned out to be 34.9 °C. Besides, the folding enthalpy in data set [2] is -102 kJ/mol.
The like results for GACCAACGAAAGTTTGTC (((.(((....))).))) were, in that order, 41.7 °C and -113 kJ/mol.
For the sequence GACCACACGAAAGTGGTC (((..(((....)))))), the Tm in data set [1] was found to be 57 °C. In data set [2], the folding enthalpy is -129 kJ/mol.
In the same order, the values of GACCACCGAAAGGTAGTC (((.(((....))).))) are 47 °C and -132 kJ/mol.
In the same order, the values of GACCACGAAAGTGAAGTC ((((((....)))..))) are 40.2 °C and -90.9 kJ/mol.
In the same order, the values of GACCACGAAAGTGCGGTC ((((((....)))..))) are 43.2 °C and -80.6 kJ/mol.
In the case of GACCACGAAAGTGGAGTC ((((((....)))..))), the Tm in data set [1] amounted to 38.4 °C. For the same sequence, in data set [2], the folding enthalpy was -48.1 kJ/mol.
In the case of GACCACGAAAGTGGCGTC ((((((....)))..))), the Tm in data set [1] was 45.6 °C. Further, the folding enthalpy in data set [2] is -52.3 kJ/mol.
With GACCACGCGAAAGCGGTC (((..(((....)))))), the Tm in data set [1] was determined as 47.3 °C. In addition, the folding enthalpy in data set [2] is -55.2 kJ/mol.
In the same order, the values of GACCAGGGAAACCCGGTC ((((.((....)).)))) are 50.1 °C and -158 kJ/mol.
The like results for GACCAGGGAAACTTGGTC (((((.(....).))))) were, in that order, 47.8 °C and -158 kJ/mol.
The like results for GACCATCCGAAAGGAGTC (((..(((....)))))) were, in that order, 26.4 °C and -60.4 kJ/mol.
With GACCATGGAAACATGATC ((.((((....)))).)), in data set [1], the Tm amounted to 35.4 °C. In data set [2], the folding enthalpy is -96.9 kJ/mol.
The like results for GACCCAGGAAACTAGGTC ((((.((....)).)))) were, in that order, 36 °C and -112 kJ/mol.
The like results for GACCCCGAAAGGGTCGTC ((((((....)))..))) were, in that order, 58.2 °C and -103 kJ/mol.
In the same order, the values of GACCCCGGAAACAGGGTC (((((.(....).))))) are 48.8 °C and -124 kJ/mol.
On to GACCCCGGAAACGGGATC ((.((((....)))).)), for which the Tm in data set [1] was 45.8 °C. The folding enthalpy in data set [2] is -68.1 kJ/mol.
The like results for GACCCGCGAAAGCGAGTC (((.(((....))).))) were, in that order, 55.7 °C and -112 kJ/mol.
The like results for GACCCTGGAAACAGAGTC (((.(((....))).))) were, in that order, 36.6 °C and -123 kJ/mol.
The like results for GACCGACCGAAAGGTGTC (((..(((....)))))) were, in that order, 35.9 °C and -66.3 kJ/mol.
Take GACCGACGAAAGTCCGTC (((.(((....))).))): the Tm in data set [1] turned out to be 43.1 °C. Moreover, the folding enthalpy in data set [2] is -100 kJ/mol.
The like results for GACCGAGGAAACTCGACC (..((((....))))..) were, in that order, 26.6 °C and -60 kJ/mol.
The like results for GACCGAGGAAACTTGGTC ((((.((....)).)))) were, in that order, 50.1 °C and -136 kJ/mol.
GACCGCGAAAGCGAGTC ((((((....))).))): the Tm in data set [1] stood at 64.1 °C. For the same sequence, the folding enthalpy in data set [2] is -83.8 kJ/mol.
In the same order, the values of GACCGCGAAAGCGATGTC ((((((....)))..))) are 44.3 °C and -62.5 kJ/mol.
The like results for GACCGCGAAAGCGCTGTC ((((((....)))..))) were, in that order, 39 °C and -59.8 kJ/mol.
The like results for GACCGGGGAAACCCGGCC (.(((((....))))).) were, in that order, 50.4 °C and -46.7 kJ/mol.

(Values after the array DNA melting data of Ke et al. (doi:10.1101/2024.01.08.574731).)
